{
  "source": "ChEMBL document CHEMBL4138266",
  "about": "“Lysine Analogue of Polymyxin B as a Significant Opportunity for Photodynamic Antimicrobial Chemotherapy” (ACS Med Chem Lett, 2018)",
  "key": {"Escherichia coli [1]": {"test_system": "Escherichia coli", "test": "Photobactericidal activity against Escherichia coli CIP54.8T irradiated with white light at 4.83 mW/cm2 for 20 hrs", "assay_type": "functional", "settings": "light or radiation study", "method_in_brief": "(§1)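 Minimal bactericidal concentration (MBC) was determined in tryptic soy medium with log-phase bacteria at 37 °C. Plates were either kept in the dark or given 20 h of white light at 4.83 mW/cm². MBC was taken as the concentration killing 99.99% of bacteria, i.e. a 4-log reduction versus the untreated control.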"}, "Pseudomonas aeruginosa [2]": {"test_system": "Pseudomonas aeruginosa", "test": "Photobactericidal activity against Pseudomonas aeruginosa assessed as PI-positive and PS-positive cell population at 1 uM incubated for 30 mins followed by 1 washing by propidium iodide staining based flow cytometry", "assay_type": "functional", "method_in_brief": "(§2)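 Bacteria were incubated with 1 µM conjugate for 30 min at 37 °C, washed with saline, then stained with propidium iodide (0.01 mg/mL) to assess viability. Samples were analysed by flow cytometry. Q1 is the PI-positive (permeable membrane) population; Q2 is double positive for PI and photosensitizer fluorescence.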"}, "Escherichia coli [3]": {"test_system": "Escherichia coli", "test": "Bactericidal activity against Escherichia coli CIP54.8T incubated for 30 mins under dark conditions", "assay_type": "organism-based", "settings": "0.5 h", "method_in_brief": "as §1"}, "Pseudomonas aeruginosa [4]": {"test_system": "Pseudomonas aeruginosa", "test": "Photobactericidal activity against Pseudomonas aeruginosa pretreated for 30 mins followed by compound wash out with subsequent irradiation with white light at 4.83 mW/cm2", "assay_type": "functional, organism-based", "method_in_brief": "(§3)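 Bacteria were pre-incubated with conjugate in 1X PBS (P. aeruginosa at 1 µM), then washed three times with PBS. They were irradiated with white LED light (4.83 mW/cm²; 7 J/cm² corresponds to 24 min) at 37 °C. Survival, as % of initial density, was plotted against cumulative light fluence.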"}, "Staphylococcus aureus [5]": {"test_system": "Staphylococcus aureus", "test": "Photobactericidal activity against Staphylococcus aureus at 1 uM after 30 mins by confocal laser scanning microscopy", "assay_type": "functional, organism-based", "method_in_brief": "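S. aureus inoculum was suspended in 1 µM conjugate for 30 min at 37 °C, washed three times with PBS, and imaged by confocal laser scanning microscopy at 100X to visualise bacteria-associated fluorescence.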"}, "Escherichia coli [6]": {"test_system": "Escherichia coli", "test": "Photobactericidal activity against Escherichia coli pretreated for 30 mins followed by compound wash out with subsequent irradiation with white light at 4.83 mW/cm2", "assay_type": "functional, organism-based", "method_in_brief": "as §3"}, "NHDF [7]": {"test_system": "NHDF", "test": "Cytotoxicity against human NHDF cells assessed as reduction in cell viability at 5 to 5000 nM incubated under dark conditions for 2 hrs measured after 24 hrs by MTT assay", "assay_type": "cell-based", "settings": "5 µM"}, "Pseudomonas aeruginosa [8]": {"test_system": "Pseudomonas aeruginosa", "test": "Bactericidal activity against Pseudomonas aeruginosa CIP76110 incubated for 30 mins under dark conditions", "assay_type": "organism-based", "settings": "0.5 h", "method_in_brief": "as §1"}, "Staphylococcus aureus [9]": {"test_system": "Staphylococcus aureus", "test": "Photobactericidal activity against Staphylococcus aureus pretreated for 30 mins followed by compound wash out with subsequent irradiation with white light at 4.83 mW/cm2", "assay_type": "functional, organism-based", "method_in_brief": "as §3"}, "Pseudomonas aeruginosa [10]": {"test_system": "Pseudomonas aeruginosa", "test": "Photobactericidal activity against Pseudomonas aeruginosa CIP76110 irradiated with white light at 4.83 mW/cm2 for 20 hrs", "assay_type": "functional", "settings": "CIP76110, light or radiation study", "method_in_brief": "as §1"}, "Staphylococcus aureus [11]": {"test_system": "Staphylococcus aureus", "test": "Photobactericidal activity against Staphylococcus aureus CIP76.25 irradiated with white light at 4.83 mW/cm2 for 20 hrs", "assay_type": "functional", "settings": "CIP76.25, light or radiation study", "method_in_brief": "as §1"}, "NHDF [12]": {"test_system": "NHDF", "test": "Cytotoxicity against human NHDF cells assessed as reduction in cell viability at 5 to 5000 nM irradiated with white light at 4.83 mW/cm2 for 2 hrs measured after 24 hrs by MTT assay", "assay_type": "cell-based", "settings": "5 µM"}, "Pseudomonas aeruginosa [13]": {"test_system": "Pseudomonas aeruginosa", "test": "Photobactericidal activity against Pseudomonas aeruginosa assessed as live bacterial cells with membrane integrity loss at 1 uM incubated for 30 mins followed by 1 washing by propidium iodide staining based flow cytometry", "assay_type": "functional", "method_in_brief": "as §2"}, "Staphylococcus aureus [14]": {"test_system": "Staphylococcus aureus", "test": "Bactericidal activity against Staphylococcus aureus CIP76.25 incubated for 30 mins under dark conditions", "assay_type": "ADME, organism-based", "settings": "0.5 h", "method_in_brief": "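S. aureus exposed to compound in PBS 1X for 30 min at 37 °C, then washed three times with PBS. The light arm was white LED irradiation at 4.83 mW/cm² (7 J/cm² = 24 min) at 37 °C. Survival was expressed as % of initial bacterial density.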"}},
  "note": "Activity calls are given as the source filed them. The calls are words filed in the database; no cut-off is given here.",
  "data": [
    {"smiles": "CCCCCCCC(=O)N[C@@H](CSC1CC(=O)N(CCCCCC(=O)Nc2ccc(-c3c4nc(c(-c5cc[n+](C)cc5)c5ccc([nH]5)c(-c5cc[n+](C)cc5)c5nc(c(-c6cc[n+](C)cc6)c6ccc3[nH]6)C=C5)C=C4)cc2)C1=O)C(=O)N[C@H](C(=O)N[C@@H](CCN)C(=O)N[C@H]1CCNC(=O)[C@H]([C@@H](C)O)NC(=O)[C@H](CCN)NC(=O)[C@H](CCN)NC(=O)[C@H](CC(C)C)NC(=O)[C@@H](Cc2ccccc2)NC(=O)[C@H](CCN)NC1=O)[C@@H](C)O.[I-].[I-].[I-]", "note": "(some centres not stated)", "values": [
      {"measurement": "MBC", "setting": "Escherichia coli [1]", "result": 0.5, "unit": "µM"},
      {"measurement": "Activity", "setting": "Pseudomonas aeruginosa [2]", "result": 80, "unit": "%"},
      {"measurement": "MBC", "setting": "Escherichia coli [3]", "result": "1.2 to 5", "unit": "µM"},
      {"measurement": "Activity", "setting": "Pseudomonas aeruginosa [4]", "result": "Active"},
      {"measurement": "Activity", "setting": "Staphylococcus aureus [5]", "result": "Active"},
      {"measurement": "Activity", "setting": "Escherichia coli [6]", "result": "Active"},
      {"measurement": "Activity", "setting": "NHDF [7]", "result": "Non-Toxic"},
      {"measurement": "MBC", "setting": "Pseudomonas aeruginosa [8]", "result": 10, "unit": "µM"},
      {"measurement": "Activity", "setting": "Staphylococcus aureus [9]", "result": "Active"},
      {"measurement": "MBC", "setting": "Pseudomonas aeruginosa [10]", "result": 2.5, "unit": "µM"},
      {"measurement": "MBC", "setting": "Staphylococcus aureus [11]", "result": 0.8, "unit": "µM"},
      {"measurement": "Activity", "setting": "NHDF [12]", "result": "Non-Toxic"},
      {"measurement": "Activity", "setting": "Pseudomonas aeruginosa [13]", "result": 80, "unit": "%"}
    ]},
    {"smiles": "CCCCCCCC(=O)N[C@@H](CS)C(=O)N[C@H](C(=O)N[C@@H](CCN)C(=O)N[C@H]1CCNC(=O)[C@H]([C@@H](C)O)NC(=O)[C@H](CCN)NC(=O)[C@H](CCN)NC(=O)[C@H](CC(C)C)NC(=O)[C@@H](Cc2ccccc2)NC(=O)[C@H](CCN)NC1=O)[C@@H](C)O", "values": [
      {"measurement": "MBC", "setting": "Escherichia coli [1]", "result": 5, "unit": "µM"},
      {"measurement": "MBC", "setting": "Escherichia coli [3]", "result": 5, "unit": "µM"},
      {"measurement": "MBC", "setting": "Staphylococcus aureus [14]", "result": "> 50", "unit": "µM"},
      {"measurement": "MBC", "setting": "Pseudomonas aeruginosa [8]", "result": 10, "unit": "µM"},
      {"measurement": "MBC", "setting": "Pseudomonas aeruginosa [10]", "result": 10, "unit": "µM"},
      {"measurement": "MBC", "setting": "Staphylococcus aureus [11]", "result": "> 50", "unit": "µM"}
    ]},
    {"smiles": "C[n+]1ccc(-c2c3nc(c(-c4cc[n+](C)cc4)c4ccc([nH]4)c(-c4cc[n+](C)cc4)c4nc(c(-c5cc[n+](C)cc5)c5ccc2[nH]5)C=C4)C=C3)cc1", "values": [
      {"measurement": "MBC", "setting": "Escherichia coli [1]", "result": 18, "unit": "µM"},
      {"measurement": "MBC", "setting": "Pseudomonas aeruginosa [10]", "result": 20, "unit": "µM"},
      {"measurement": "MBC", "setting": "Staphylococcus aureus [11]", "result": 5, "unit": "µM"}
    ]}
  ]
}
